Test results taken from ChEMBL document CHEMBL4828738, “Design, synthesis and evaluation of novel 5-phenylthiophene derivatives as potent fungicidal of Candida albicans and antifungal reagents of fluconazole-resistant fungi” (Eur J Med Chem, 2021).
Converted amounts (≈) assume the structure as drawn.

How the values were obtained:
[1] = biological target: CYP2C9 (Homo sapiens, UniProt P11712); test: Inhibition of CYP2C9 in human liver Microsome using diclofenac as substrate preincubated for 10 mins followed by NADPH addition and further incubated for 10 mins as substrate by LC-MS/MS analysis relative to control; conditions: liver microsomes, probe diclofenac
CYP2C9, sequence (P11712 whole entry): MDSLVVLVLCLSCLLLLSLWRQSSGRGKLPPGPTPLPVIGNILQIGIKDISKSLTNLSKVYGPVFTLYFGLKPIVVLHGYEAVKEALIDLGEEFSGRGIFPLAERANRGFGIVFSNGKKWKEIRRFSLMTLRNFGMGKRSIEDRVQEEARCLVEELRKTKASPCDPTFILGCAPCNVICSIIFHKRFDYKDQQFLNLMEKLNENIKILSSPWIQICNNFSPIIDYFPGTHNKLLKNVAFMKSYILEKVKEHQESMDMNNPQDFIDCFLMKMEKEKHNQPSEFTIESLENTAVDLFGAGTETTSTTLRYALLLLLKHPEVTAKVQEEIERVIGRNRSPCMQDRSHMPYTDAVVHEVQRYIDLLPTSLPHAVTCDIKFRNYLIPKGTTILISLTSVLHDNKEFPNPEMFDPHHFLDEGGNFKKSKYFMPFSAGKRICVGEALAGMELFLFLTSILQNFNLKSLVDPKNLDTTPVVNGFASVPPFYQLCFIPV

[2] = test system: Candida albicans; test: Antifungal activity against Candida albicans ATCC SC5314 assessed as fungal growth inhibition by CLSI protocol based method; format: functional
[3] = test system: Candida albicans; test: Antifungal activity against Candida albicans CPCC400616 assessed as fungal growth inhibition by CLSI protocol based method; format: functional
[4] = test system: Candida tropicalis; test: Antifungal activity against Candida tropicalis CGMCC 2.3739 assessed as fungal growth inhibition by CLSI protocol based method; format: functional
[5] = test system: Cryptococcus neoformans; test: Antifungal activity against Cryptococcus neoformans CGMCC2.3161 assessed as fungal growth inhibition by CLSI protocol based method; format: functional
[6] = test system: Candida parapsilosis; test: Antifungal activity against Candida parapsilosis GIM2.190 assessed as fungal growth inhibition by CLSI protocol based method; format: functional; conditions: Lodderomyces parapsilosis
[7] = test system: Nakaseomyces glabratus; test: Antifungal activity against Candida glabrata assessed as fungal growth inhibition by CLSI protocol based method; format: functional
[8] = test system: Pichia kudriavzevii; test: Antifungal activity against Candida krusei GIM2.1 assessed as fungal growth inhibition by CLSI protocol based method; format: functional
[9] = test system: Candida albicans; test: Antifungal activity against fluconazole-resistant Candida albicans 901 assessed as fungal growth inhibition by CLSI protocol based method
[10] = test system: Candida albicans; test: Antifungal activity against fluconazole-resistant Candida albicans 904 assessed as fungal growth inhibition by CLSI protocol based method
[11] = test system: Candida albicans; test: Antifungal activity against fluconazole-resistant Candida albicans 632 assessed as fungal growth inhibition by CLSI protocol based method
[12] = test system: Candida albicans; test: Antifungal activity against fluconazole-resistant Candida albicans 100 assessed as fungal growth inhibition by CLSI protocol based method
[13] = test system: Candida albicans; test: Antifungal activity against fluconazole-resistant Candida albicans 103 assessed as fungal growth inhibition by CLSI protocol based method
[14] = test system: Candida albicans; test: Antifungal activity against fluconazole-resistant Candida albicans 311 assessed as fungal growth inhibition by CLSI protocol based method
[15] = test system: Candida albicans; test: Fungicidal activity against Candida albicans ATCC SC5314 assessed as inhibition of visible fungal growth measured after 48 hrs; format: functional
[16] = test system: Candida albicans; test: Anti-biofilm activity in Candida albicans CPCC400616 assessed as inhibition of biofilm formation incubated for 24 hrs by XTT assay; format: functional
Outline: (§1)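 C. albicans CPCC400616 suspension placed in wells at 37 °C. Non-adherent cells and medium were removed at 3, 6, 18 or 24 h and wells washed with PBS. Compounds were added at a range of concentrations in fresh RPMI 1640 and incubated a further 24 h at 37 °C. Biofilm metabolic activity was read by XTT reduction.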

[17] = test system: Candida albicans; test: Anti-biofilm activity in Candida albicans CPCC400616 assessed as inhibition of biofilm formation incubated for 18 hrs by XTT assay; format: functional; outline: as §1
[18] = test system: Candida albicans; test: Anti-biofilm activity in Candida albicans CPCC400616 assessed as inhibition of biofilm formation incubated for 6 hrs by XTT assay; format: functional; outline: as §1
[19] = test system: Candida albicans; test: Anti-biofilm activity in Candida albicans CPCC400616 assessed as inhibition of biofilm formation incubated for 3 hrs by XTT assay; format: functional; outline: as §1
[20] = test system: THLE-2; test: Cytotoxicity against human THLE-2 cells assessed as reduction in cell viability measured after 96 hrs by MTT assay; format: ADME, cell-based; conditions: THLE-2, 96 h
[21] = test system: A549; test: Cytotoxicity against human A549 cells assessed as reduction in cell viability measured after 96 hrs by MTT assay; format: ADME, cell-based; conditions: A549, 96 h
[22] = test system: MCF7; test: Cytotoxicity against human MCF7 cells assessed as reduction in cell viability measured after 96 hrs by MTT assay; format: ADME, cell-based; conditions: MCF7, 96 h
[23] = biological target: CYP2D6 (Homo sapiens, UniProt P10635); test: Inhibition of CYP2D6 in human liver Microsome using dextromethorphan as substrate preincubated for 10 mins followed by NADPH addition and further incubated for 10 mins as substrate by LC-MS/MS analysis relative to control; conditions: liver microsomes, probe dextromethorphan
CYP2D6, sequence (P10635 whole entry): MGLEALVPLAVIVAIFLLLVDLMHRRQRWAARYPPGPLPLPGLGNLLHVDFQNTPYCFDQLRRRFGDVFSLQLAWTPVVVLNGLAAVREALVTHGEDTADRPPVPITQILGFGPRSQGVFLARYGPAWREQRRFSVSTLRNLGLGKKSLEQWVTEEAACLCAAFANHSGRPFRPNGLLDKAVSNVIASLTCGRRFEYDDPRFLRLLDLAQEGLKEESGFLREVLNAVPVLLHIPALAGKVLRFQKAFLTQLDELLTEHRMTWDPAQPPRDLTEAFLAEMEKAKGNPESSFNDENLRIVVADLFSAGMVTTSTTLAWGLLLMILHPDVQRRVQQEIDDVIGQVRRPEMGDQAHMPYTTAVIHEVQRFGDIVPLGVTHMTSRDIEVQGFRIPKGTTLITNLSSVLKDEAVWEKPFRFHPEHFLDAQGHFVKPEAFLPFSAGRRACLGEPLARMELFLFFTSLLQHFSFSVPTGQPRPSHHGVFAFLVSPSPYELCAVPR

[24] = Metabolic stability in human plasma assessed as parent compound remaining after 60 mins by LC-MS/MS analysis; format: ADME, cell-free; conditions: read-out: Stability
[25] = Metabolic stability in human plasma assessed as parent compound remaining after 120 mins by LC-MS/MS analysis; format: ADME, cell-free; conditions: read-out: Stability
[26] = Metabolic stability in human plasma assessed as half life after 60 mins by LC-MS/MS analysis; format: ADME, cell-free
[27] = biological target: T1, Lanosterol 14-alpha demethylase (Candida albicans (strain SC5314 / ATCC MYA-2876) (Yeast), UniProt P10613); test: Inhibition of CYP51 in Candida albicans assessed as lanosterol level at 0.25 ug/ml measured after 18 hrs by GC-MS analysis relative to control; parameters: scale not given: the % may be the effect or the level left; conditions: at 0.25 µg/mL
T1 sequence (P10613 whole entry): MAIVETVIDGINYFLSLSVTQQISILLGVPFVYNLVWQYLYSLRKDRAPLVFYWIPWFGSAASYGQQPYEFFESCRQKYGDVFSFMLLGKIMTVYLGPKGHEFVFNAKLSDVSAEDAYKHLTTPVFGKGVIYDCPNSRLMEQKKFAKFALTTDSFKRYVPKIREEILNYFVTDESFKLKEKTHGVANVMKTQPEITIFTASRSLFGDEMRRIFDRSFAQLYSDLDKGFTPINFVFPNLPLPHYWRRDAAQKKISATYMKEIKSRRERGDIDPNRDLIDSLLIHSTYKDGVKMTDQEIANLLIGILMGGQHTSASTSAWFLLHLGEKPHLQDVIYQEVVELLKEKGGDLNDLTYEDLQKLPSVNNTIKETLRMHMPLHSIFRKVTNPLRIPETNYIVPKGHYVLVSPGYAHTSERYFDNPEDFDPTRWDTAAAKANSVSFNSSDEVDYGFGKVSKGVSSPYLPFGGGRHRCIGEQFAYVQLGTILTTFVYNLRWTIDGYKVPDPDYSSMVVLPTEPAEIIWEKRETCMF

[28] = biological target: T1, Lanosterol 14-alpha demethylase; test: Inhibition of CYP51 in Candida albicans assessed as ergosterol level at 0.25 ug/ml after 18 hrs by GC-MS analysis (reference value: 96.93 %); parameters: scale not given: the % may be the effect or the level left; conditions: at 0.25 µg/mL
[29] = biological target: T1, Lanosterol 14-alpha demethylase; test: Inhibition of CYP51 in Candida albicans assessed as Eburicol level at 0.25 ug/ml measured after 18 hrs by GC-MS analysis relative to control; parameters: scale not given: the % may be the effect or the level left; conditions: at 0.25 µg/mL
[30] = biological target: T1, Lanosterol 14-alpha demethylase; test: Inhibition of CYP51 in Candida albicans assessed as 14alpha-methylfecosterol level at 0.25 ug/ml measured after 18 hrs by GC-MS analysis relative to control; parameters: scale not given: the % may be the effect or the level left; conditions: at 0.25 µg/mL
[31] = biological target: T1, Lanosterol 14-alpha demethylase; test: Inhibition of CYP51 in Candida albicans assessed as other sterols level at 0.25 ug/ml measured after 18 hrs by GC-MS analysis relative to control; parameters: scale not given: the % may be the effect or the level left; conditions: at 0.25 µg/mL

SMILES	MIC [2] [µg/mL]	MIC [3] [µg/mL]	MIC [4] [µg/mL]	MIC [5] [µg/mL]	MIC [6] [µg/mL]	MIC [7] [µg/mL]	MIC [8] [µg/mL]	MIC [9] [µg/mL]	MIC [10] [µg/mL]	MIC [11] [µg/mL]	MIC [12] [µg/mL]	MIC [13] [µg/mL]	MIC [14] [µg/mL]	MFC [15] [µg/mL]	MBIC50 [16] [µg/mL]	MBIC50 [17] [µg/mL]	MBIC50 [18] [µg/mL]	MBIC50 [19] [µg/mL]	IC50 [20] [µM]	IC50 [21] [µM]	also measured
Nc1ccc(S(=O)(=O)Nc2ccnn2-c2ccccc2)cc1 [SULFAPHENAZOLE]	–	–	–	–	–	–	–	–	–	–	–	–	–	–	–	–	–	–	–	–	inhibition at 10 min [1]: 84.5%
COc1ccc(-c2ccc(C(=O)NC(Cn3ccnc3)C(=O)c3ccccc3)s2)cc1 (configuration not stated)	0.125 (≈ 0.29 µM)	1 (≈ 2.32 µM)	2 (≈ 4.63 µM)	> 64	> 64	> 64	> 64	2 (≈ 4.63 µM)	4 (≈ 9.27 µM)	8 (≈ 18.5 µM)	2 (≈ 4.63 µM)	4 (≈ 9.27 µM)	4 (≈ 9.27 µM)	–	–	–	–	–	–	–	–
O=C(NC(Cn1ccnc1)C(=O)c1ccc(F)cc1)c1ccc(-c2ccc(Cl)cc2)s1 (configuration not stated)	0.06 (≈ 0.132 µM)	0.25 (≈ 0.551 µM)	2 (≈ 4.41 µM)	> 64	> 64	1 (≈ 2.2 µM)	> 64	8 (≈ 17.6 µM)	16 (≈ 35.2 µM)	4 (≈ 8.81 µM)	4 (≈ 8.81 µM)	8 (≈ 17.6 µM)	4 (≈ 8.81 µM)	–	–	–	–	–	–	–	–
C[C@@H](c1ncncc1F)[C@](O)(Cn1cncn1)c1ccc(F)cc1F [VORICONAZOLE]	0.06 (≈ 0.172 µM)	0.125 (≈ 0.358 µM)	0.06 (≈ 0.172 µM)	0.06 (≈ 0.172 µM)	0.06 (≈ 0.172 µM)	0.125 (≈ 0.358 µM)	0.125 (≈ 0.358 µM)	–	–	–	–	–	–	8 (≈ 22.9 µM)	>64	>64	32	16	> 30	> 30	IC50 [22]: > 30 µM
CCC(C)n1ncn(-c2ccc(N3CCN(c4ccc(OCC5COC(Cn6cncn6)(c6ccc(Cl)cc6Cl)O5)cc4)CC3)cc2)c1=O (configuration not stated) [ITRACONAZOLE]	0.03 (≈ 0.0425 µM)	0.03 (≈ 0.0425 µM)	0.03 (≈ 0.0425 µM)	0.125 (≈ 0.177 µM)	0.125 (≈ 0.177 µM)	0.125 (≈ 0.177 µM)	0.125 (≈ 0.177 µM)	–	–	–	–	–	–	16 (≈ 22.7 µM)	>64	>64	32	16	> 30	> 30	IC50 [22]: > 30 µM
O=C(NC(Cn1ccnc1)C(=O)c1ccccc1F)c1ccc(-c2ccc(Cl)cc2)s1 (configuration not stated)	0.06 (≈ 0.132 µM)	0.06 (≈ 0.132 µM)	> 64	2 (≈ 4.41 µM)	> 64	> 64	1 (≈ 2.2 µM)	2 (≈ 4.41 µM)	> 64	> 64	> 64	4 (≈ 8.81 µM)	8 (≈ 17.6 µM)	–	–	–	–	–	–	–	–
O=C(NC(Cn1ccnc1)C(=O)c1ccccc1)c1ccc(-c2ccc(Cl)cc2)s1 (configuration not stated)	0.125 (≈ 0.287 µM)	0.125 (≈ 0.287 µM)	0.125 (≈ 0.287 µM)	> 64	0.25 (≈ 0.573 µM)	1 (≈ 2.29 µM)	4 (≈ 9.18 µM)	4 (≈ 9.18 µM)	4 (≈ 9.18 µM)	4 (≈ 9.18 µM)	2 (≈ 4.59 µM)	4 (≈ 9.18 µM)	2 (≈ 4.59 µM)	–	–	–	–	–	–	–	–
C=C[C@H]1C[N@@]2CC[C@H]1C[C@@H]2[C@@H](O)c1ccnc2ccc(OC)cc12 [QUINIDINE]	–	–	–	–	–	–	–	–	–	–	–	–	–	–	–	–	–	–	–	–	inhibition at 10 min [23]: 96.2%
O=C(NC(Cn1ccnc1)C(=O)c1ccccc1)c1ccc(-c2ccc(C(F)(F)F)cc2)s1 (configuration not stated)	0.125 (≈ 0.266 µM)	2 (≈ 4.26 µM)	0.125 (≈ 0.266 µM)	> 64	4 (≈ 8.52 µM)	8 (≈ 17 µM)	16 (≈ 34.1 µM)	4 (≈ 8.52 µM)	2 (≈ 4.26 µM)	> 64	> 64	2 (≈ 4.26 µM)	4 (≈ 8.52 µM)	–	–	–	–	–	–	–	–
O=C(NC(Cn1ccnc1)C(=O)c1cccc(F)c1)c1ccc(-c2ccc(Cl)cc2)s1 (configuration not stated)	0.06 (≈ 0.132 µM)	0.125 (≈ 0.275 µM)	0.125 (≈ 0.275 µM)	0.25 (≈ 0.551 µM)	0.5 (≈ 1.1 µM)	1 (≈ 2.2 µM)	0.25 (≈ 0.551 µM)	2 (≈ 4.41 µM)	2 (≈ 4.41 µM)	0.5 (≈ 1.1 µM)	2 (≈ 4.41 µM)	2 (≈ 4.41 µM)	1 (≈ 2.2 µM)	25 (≈ 55.1 µM)	>64	>64	16	2	4.81	26.5	IC50 [22]: > 30 µM; remaining at 1 h [24]: 73.4%; remaining at 2 h [25]: 47.1%; half-life [26]: 1.85 h
OC(Cn1cncn1)(Cn1cncn1)c1ccc(F)cc1F [FLUCONAZOLE]	0.5 (≈ 1.63 µM)	1 (≈ 3.27 µM)	0.5 (≈ 1.63 µM)	4 (≈ 13.1 µM)	2 (≈ 6.53 µM)	4 (≈ 13.1 µM)	8 (≈ 26.1 µM)	> 64	> 64	> 64	> 64	> 64	> 64	> 64	>64	>64	>64	32	> 30	> 30	Activity [27]: 34.42%; Activity [28]: 3.15%; Activity [29]: 29.02%; Activity [30]: 22.35%; Activity [31]: 4.21%; IC50 [22]: > 30 µM
